According to ChEMBL document CHEMBL5058577, “EUbOPEN Chemogenomics Library 2 (Multiplex)” (2022):

Test system: Fibroblast
Assay: Multiplex assay against human fibroblast
Type: toxicity, cell-based
Method in brief: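 Live cells carried four stains from seeding: Hoechst33342, BioTracker Green Microtubule Cytoskeleton Dye, MitoTracker Red and Annexin V Alexa Fluor 680. They were imaged on a CQ1 microscope at 37°C and 5% CO2 after compound addition. Using CellPathfinder machine-learning gating, cells were split into Hoechst high-intensity objects or normal cells, normal cells into healthy, pyknosed or fragmented nuclei, and pyknosed cells into mitotic or apoptotic; tubulin, mitochondrial-mass and membrane-permeability phenotypes are per cents of healthy-nucleus cells.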

[1] = 12 h, 1 µM, compound concentration 1 uM, replicate 1
[2] = 12 h, 1 µM, compound concentration 1 uM, replicate 2
[3] = 12 h, 10 µM, compound concentration 10 uM, replicate 1
[4] = 12 h, 10 µM, compound concentration 10 uM, replicate 2
[5] = 24 h, 1 µM, compound concentration 1 uM, replicate 1
[6] = 24 h, 1 µM, compound concentration 1 uM, replicate 2
[7] = 24 h, 10 µM, compound concentration 10 uM, replicate 1
[8] = 24 h, 10 µM, compound concentration 10 uM, replicate 2
[9] = 48 h, 1 µM, compound concentration 1 uM, replicate 1
[10] = 48 h, 1 µM, compound concentration 1 uM, replicate 2
[11] = 48 h, 10 µM, compound concentration 10 uM, replicate 1
[12] = 48 h, 10 µM, compound concentration 10 uM, replicate 2

## CC(C)(C)c1cc(NC(=O)Nc2ccc(-c3cn4c(n3)sc3cc(OCCN5CCOCC5)ccc34)cc2)no1 [QUIZARTINIB]
[1]
  Population Apoptotic (%): 42%
  Population Fragmented Nuclei (%): 16%
  Population Healthy Nuclei (%): 65%
  Population Hoechst High Intensity Objects (%): 2%
  Population Membrane Permeable-Phenotype (%): 0%
  Population Mitochondria Different-Phenotype (%): 7%
  Population Mitotic Cells (%): 57%
  Population Normal (%): 97%
  Population Pyknosed Nuclei (%): 17%
  Population Tubulin-Different-Phenotype (%): 31%
  Total Cell Count: 150
[2]
  Population Apoptotic (%): 41%
  Population Fragmented Nuclei (%): 24%
  Population Healthy Nuclei (%): 52%
  Population Membrane Permeable-Phenotype (%): 1%
  Population Mitochondria Different-Phenotype (%): 5%
  Population Mitotic Cells (%): 58%
  Population Pyknosed Nuclei (%): 23%
  Population Tubulin-Different-Phenotype (%): 41%
  Total Cell Count: 137
[3]
  Population Apoptotic (%): 43%
  Population Fragmented Nuclei (%): 34%
  Population Healthy Nuclei (%): 56%
  Population Hoechst High Intensity Objects (%): 3%
  Population Membrane Permeable-Phenotype (%): 0%
  Population Mitochondria Different-Phenotype (%): 10%
  Population Mitotic Cells (%): 56%
  Population Normal (%): 96%
  Population Pyknosed Nuclei (%): 8%
  Population Tubulin-Different-Phenotype (%): 75%
  Total Cell Count: 190
[4]
  Population Apoptotic (%): 48%
  Population Fragmented Nuclei (%): 35%
  Population Healthy Nuclei (%): 45%
  Population Hoechst High Intensity Objects (%): 5%
  Population Membrane Permeable-Phenotype (%): 5%
  Population Mitochondria Different-Phenotype (%): 5%
  Population Mitotic Cells (%): 51%
  Population Normal (%): 94%
  Population Pyknosed Nuclei (%): 18%
  Population Tubulin-Different-Phenotype (%): 70%
  Total Cell Count: 162
[5]
  Population Apoptotic (%): 58%
  Population Fragmented Nuclei (%): 14%
  Population Healthy Nuclei (%): 72%
  Population Hoechst High Intensity Objects (%): 1%
  Population Membrane Permeable-Phenotype (%): 0%
  Population Mitochondria Different-Phenotype (%): 6%
  Population Mitotic Cells (%): 41%
  Population Normal (%): 98%
  Population Pyknosed Nuclei (%): 12%
  Population Tubulin-Different-Phenotype (%): 32%
  Total Cell Count: 137
[6]
  Population Apoptotic (%): 42%
  Population Fragmented Nuclei (%): 25%
  Population Healthy Nuclei (%): 61%
  Population Hoechst High Intensity Objects (%): 3%
  Population Membrane Permeable-Phenotype (%): 2%
  Population Mitotic Cells (%): 57%
  Population Normal (%): 96%
  Population Pyknosed Nuclei (%): 13%
  Population Tubulin-Different-Phenotype (%): 44%
  Total Cell Count: 152
[7]
  Population Apoptotic (%): 75%
  Population Fragmented Nuclei (%): 33%
  Population Healthy Nuclei (%): 57%
  Population Hoechst High Intensity Objects (%): 1%
  Population Membrane Permeable-Phenotype (%): 0%
  Population Mitochondria Different-Phenotype (%): 21%
  Population Mitotic Cells (%): 25%
  Population Normal (%): 98%
  Population Pyknosed Nuclei (%): 8%
  Population Tubulin-Different-Phenotype (%): 71%
  Total Cell Count: 190
[8]
  Population Apoptotic (%): 39%
  Population Fragmented Nuclei (%): 40%
  Population Healthy Nuclei (%): 46%
  Population Hoechst High Intensity Objects (%): 4%
  Population Membrane Permeable-Phenotype (%): 1%
  Population Mitochondria Different-Phenotype (%): 10%
  Population Mitotic Cells (%): 60%
  Population Normal (%): 95%
  Population Pyknosed Nuclei (%): 13%
  Population Tubulin-Different-Phenotype (%): 70%
  Total Cell Count: 179
[9]
  Population Apoptotic (%): 75%
  Population Fragmented Nuclei (%): 19%
  Population Healthy Nuclei (%): 71%
  Population Hoechst High Intensity Objects (%): 8%
  Population Membrane Permeable-Phenotype (%): 0%
  Population Mitochondria Different-Phenotype (%): 5%
  Population Mitotic Cells (%): 25%
  Population Normal (%): 91%
  Population Pyknosed Nuclei (%): 9%
  Population Tubulin-Different-Phenotype (%): 38%
  Total Cell Count: 145
[10]
  Population Apoptotic (%): 42%
  Population Fragmented Nuclei (%): 30%
  Population Healthy Nuclei (%): 60%
  Population Hoechst High Intensity Objects (%): 3%
  Population Membrane Permeable-Phenotype (%): 1%
  Population Mitochondria Different-Phenotype (%): 8%
  Population Mitotic Cells (%): 57%
  Population Normal (%): 96%
  Population Tubulin-Different-Phenotype (%): 34%
  Total Cell Count: 158
[11]
  Population Apoptotic (%): 79%
  Population Fragmented Nuclei (%): 30%
  Population Healthy Nuclei (%): 56%
  Population Hoechst High Intensity Objects (%): 7%
  Population Membrane Permeable-Phenotype (%): 0%
  Population Mitochondria Different-Phenotype (%): 25%
  Population Mitotic Cells (%): 20%
  Population Normal (%): 92%
  Population Pyknosed Nuclei (%): 13%
  Population Tubulin-Different-Phenotype (%): 74%
  Total Cell Count: 195
[12]
  Population Apoptotic (%): 60%
  Population Fragmented Nuclei (%): 44%
  Population Healthy Nuclei (%): 50%
  Population Hoechst High Intensity Objects (%): 3%
  Population Membrane Permeable-Phenotype (%): 2%
  Population Mitochondria Different-Phenotype (%): 6%
  Population Mitotic Cells (%): 40%
  Population Normal (%): 96%
  Population Pyknosed Nuclei (%): 5%
  Population Tubulin-Different-Phenotype (%): 59%
